Laboratory results reported in paper PMC5409837 (Science translational medicine, 2017).
Where two headings read alike, the source gives them in different places.

Assays:
[1] = tested on: INSR and IGF1R phosphorylation; test: Human Phospho-RTK Array in hiPSC-CMs: INSR and IGF1R; assay type: cell-based; settings: for INSR and IGF1R phosphorylation: 0-1 μM, 72 hours
[2] = Clinical cardiotoxicity in patients; assay type: in vivo, human; settings: sunitinib first-line, axitinib second-line treatment
hiPSCs = assay type: cell-based, human
hiPSC-CMs [3] = test: Calcium imaging of hiPSC-CMs; assay type: cell-based, human; settings: 2 hour treatment; for beat rate (calcium imaging) / calcium transient duration: clinically-relevant concentrations
Summary of the method: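 hiPSC-CMs (day 30–40 post-differentiation) reseeded on Matrigel-coated chamber slides and exposed to test compound for 2 hours; compound stocks in DMSO at 10 mM. Cells loaded with 5 μM Fluo-4 AM plus 0.02% Pluronic F-127 in Tyrode's solution for 15 min at 37°C, then washed. Spontaneous Ca2+ transients recorded at 37°C by confocal single-cell line scan.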

hiPSC-CMs [4] = settings: for LD50: hiPSC-CMs, 72 hour TKI treatment, PrestoBlue cell viability assay
[5] = tested on: VEGFR2 and PDGFRα phosphorylation; settings: hiPSC-CMs
hiPSC-CMs [6] = test: Patch clamp electrophysiology; assay type: cell-based, human; settings: two hour treatment; for action potential duration: clinically-relevant concentrations
hiPSC-CMs [7] = test: High-throughput hiPSC-CM contractility assessment; assay type: cell-based, human; settings: for alterations in beating rate relative to LD50: commercially-available healthy control hiPSC-CMs, 72 hour treatment
Axl phosphorylation = test: Human Phospho-RTK Array in hiPSC-CMs: Axl; assay type: cell-based; settings: 0-1 μM, 72 hours
hiPSC-CMs [8] = tested on: hiPSC-CMs
[9] = patients, cited from earlier work
neuropilin 2 (NRP2) = test: Microarray gene expression in hiPSC-CMs after TKI treatment; assay type: cell-based, human; settings: 1 μM TKI, 72 hour
hiPSC-CFs = test: TKI cytotoxicity in hiPSC-derived cardiac fibroblasts; assay type: cell-based
hiPSC-ECs = test: TKI cytotoxicity in hiPSC-derived endothelial cells; assay type: cell-based
hiPSC-CMs [10] = settings: cited from earlier work
zebrafish heart = settings: cited from earlier work
VEGFC = test: RNA-sequencing of hiPSC-CMs treated with sorafenib: VEGFC; assay type: cell-based, human; settings: 5 healthy control hiPSC-CM lines, 1 μM, 72 hours
Akt protein network = test: Human Phospho-Kinase Antibody Array in hiPSC-CMs after IGF1 or insulin; assay type: cell-based; settings: 12 hour IGF1 or insulin treatment
hiPSC-CMs [11] = assay type: cell-based; settings: for rescue of ponatinib toxicity (hiPSC-CM viability): co-treatment with ponatinib, 72 hours, CellTiter-Glo
[12] = quantitative and qualitative viability assays

## CNC(=O)c1ccccc1Sc1ccc2c(/C=C/c3ccccn3)n[nH]c2c1 [axitinib]
[1]
  fold enhancement of INSR/IGF1R phosphorylation: two-fold
  INSR and IGF1R phosphorylation: increased INSR and IGF1R phosphorylation
[2]
  clinical cardiotoxicity in the two kidney cancer patients: no significant clinical cardiotoxicity
hiPSCs
  toxicity in undifferentiated hiPSCs: extremely toxic to hiPSCs
hiPSC-CMs [3]
  calcium imaging parameters (transient amplitude, transient duration, beating rate): did not significantly alter parameters such as calcium transient amplitude, transient duration, or beating rate
hiPSC-CMs [4]
  difference in cytotoxicity between TKI-receiving patient hiPSC-CMs and healthy control hiPSC-CM lines: did not observe a significant difference in cytotoxicity
  relative cytotoxicity among TKIs in hiPSC-CMs: the least cytotoxic TKI in hiPSC-CMs
[5]; 0-1 μM, 72 hours, sub-cytotoxic concentrations
  VEGFR2 and PDGFRα phosphorylation: the strongest dual-inhibition
hiPSC-CMs [6]
  action potential duration: did not alter action potential duration
hiPSC-CMs [7]; clinically-relevant concentrations
  contraction irregularities: Neither DMSO nor axitinib elicited contraction irregularities

## COc1cc2nccc(Oc3ccc(NC(=O)C4(C(=O)Nc5ccc(F)cc5)CC4)cc3)c2cc1OC [cabozantinib]
Axl phosphorylation
  Axl phosphorylation: decreased Axl phosphorylation

## COc1cccc2c1C(=O)c1c(O)c3c(c(O)c1C2=O)C[C@@](O)(C(=O)CO)C[C@@H]3O[C@H]1C[C@H](N)[C@H](O)[C@H](C)O1 [doxorubicin]
hiPSCs
  toxicity in hiPSCs at 0.1 μM: lethal
  toxicity in undifferentiated hiPSCs: substantially enhanced in hiPSCs
hiPSC-CMs [4]
  LD50: 0.78 µM
hiPSC-CMs [8]; human, 72 h
  cardiac safety index: ≤ 0.10

## C#Cc1cccc(Nc2ncnc3cc(OCCOC)c(OCCOC)cc23)c1 [erlotinib]
hiPSC-CMs [4]
  LD50: 87.60 µM

## Cc1ccc(NC(=O)c2ccc(CN3CCN(C)CC3)cc2)cc1Nc1nccc(-c2cccnc2)n1 [imatinib]
hiPSC-CMs [3]
  calcium imaging parameters (transient amplitude, transient duration, beating rate): did not significantly alter parameters such as calcium transient amplitude, transient duration, or beating rate

## Cc1cn(-c2cc(NC(=O)c3ccc(C)c(Nc4nccc(-c5cccnc5)n4)c3)cc(C(F)(F)F)c2)cn1 [nilotinib]
hiPSC-CMs [3]
  beat rate (calcium imaging): decreased beat rate
  calcium transient duration: prolonged calcium transient duration
hiPSC-CMs [6]
  cellular beating rate (patch clamp): decreased cellular beating rate
  action potential duration: significantly prolonged action potential duration
hiPSC-CMs [8]; human, 72 h
  cardiac safety index: ≤ 0.10
[9]
  clinical QT interval prolongation and arrhythmias: cause dangerous QT interval prolongation and arrhythmias clinically
hiPSC-CMs [7]
  alterations in beating rate relative to LD50: alterations in hiPSC-CM beating rate and other parameters at doses lower than LD50 cytotoxicity values

## Cc1ccc(C(=O)Nc2ccc(CN3CCN(C)CC3)c(C(F)(F)F)c2)cc1C#Cc1cnc2cccnn12 [ponatinib]
[1]
  fold enhancement of INSR/IGF1R phosphorylation: two-fold
  INSR and IGF1R phosphorylation: increased INSR and IGF1R phosphorylation
Neuropilin 2 (NRP2)
  increase in expression of neuropilin 2: two-fold
hiPSC-CFs
  relative cytotoxicity in hiPSC-CFs: the highest cytotoxicities
hiPSC-ECs
  relative cytotoxicity in hiPSC-ECs: the most cytotoxic TKIs in hiPSC-ECs
hiPSC-CMs [10]
  mitochondrial stress and contraction abnormalities in hiPSC-CMs: induce mitochondrial stress and elicit contraction abnormalities in hiPSC-CMs
hiPSC-CMs [4]
  LD50: 4.3 µM
hiPSC-CMs [4]; [12]
  cytotoxicity in all eleven healthy control hiPSC-CM lines: highly cytotoxic
[5]
  VEGFR2/PDGFR inhibition at nanomolar concentrations: complete VEGFR2/PDGFR inhibition

## CNC(=O)c1cc(Oc2ccc(NC(=O)Nc3ccc(Cl)c(C(F)(F)F)c3)c(F)c2)ccn1 [regorafenib]
Neuropilin 2 (NRP2)
  increase in expression of neuropilin 2: two-fold
hiPSC-CFs
  relative cytotoxicity in hiPSC-CFs: the highest cytotoxicities
hiPSC-ECs
  relative cytotoxicity in hiPSC-ECs: the most cytotoxic TKIs in hiPSC-ECs
hiPSC-CMs [4]
  LD50: 7.1 µM
hiPSC-CMs [4]; [12]
  cytotoxicity in all eleven healthy control hiPSC-CM lines: highly cytotoxic
[5]
  VEGFR2/PDGFR inhibition at nanomolar concentrations: complete VEGFR2/PDGFR inhibition
hiPSC-CMs [8]; value from 0-1, 0.10 = threshold for highly cardiotoxic compounds
  cardiac safety index: below 0.10

## CNC(=O)c1cc(Oc2ccc(NC(=O)Nc3ccc(Cl)c(C(F)(F)F)c3)cc2)ccn1 [sorafenib]
Neuropilin 2 (NRP2)
  increase in expression of neuropilin 2: two-fold
Zebrafish heart
  cardiotoxicity in zebrafish heart: induces cardiomyocyte death and contractility defects in the zebrafish heart
hiPSC-CMs [4]
  cytotoxicity in all eleven healthy control hiPSC-CM lines: highly cytotoxic
  LD50: 3.4 µM
VEGFC
  VEGFC expression: increased expression
[9]; ref Table S2, 20
  clinical cardiotoxicity: causes ventricular dysfunction and heart failure clinically

## CCN(CC)CCNC(=O)c1c(C)[nH]c(/C=C2\C(=O)Nc3ccc(F)cc32)c1C [sunitinib]
[2]
  clinical cardiotoxicity in the two kidney cancer patients: no significant clinical cardiotoxicity
hiPSC-CMs [4]
  difference in cytotoxicity between TKI-receiving patient hiPSC-CMs and healthy control hiPSC-CM lines: did not observe a significant difference in cytotoxicity

## COc1cc2c(Nc3ccc(Br)cc3F)ncnc2cc1OCC1CCN(C)CC1 [vandetanib]
hiPSC-CMs [3]
  beat rate (calcium imaging): decreased beat rate
  calcium transient duration: prolonged calcium transient duration
hiPSC-CMs [6]
  cellular beating rate (patch clamp): decreased cellular beating rate
  action potential duration: significantly prolonged action potential duration
[9]
  clinical QT interval prolongation and arrhythmias: cause dangerous QT interval prolongation and arrhythmias clinically
hiPSC-CMs [7]
  alterations in beating rate relative to LD50: alterations in hiPSC-CM beating rate and other parameters at doses lower than LD50 cytotoxicity values

## IGF1
Akt protein network
  phosphorylation of Akt protein network: enhanced phosphorylation of the anti-apoptotic Akt protein network
hiPSC-CMs [11]
  rescue of ponatinib toxicity (hiPSC-CM viability): cardioprotective effect
hiPSC-CMs [11]; listed as IGF
  rescue of ponatinib toxicity (hiPSC-CM viability): significantly rescued ponatinib toxicity

## insulin
Akt protein network
  phosphorylation of Akt protein network: enhanced phosphorylation of the anti-apoptotic Akt protein network
hiPSC-CMs [11]; co-treatment with doxorubicin
  rescue of doxorubicin cytotoxicity in hiPSC-CMs: rescued hiPSC-CMs from doxorubicin cytotoxicity
